The source of these data is ChEMBL document CHEMBL3612059, “Synthesis of 1,2-benzisoxazole tethered 1,2,3-triazoles that exhibit anticancer activity in acute myeloid leukemia cell lines by inhibiting histone deacetylases, and inducing p21 and tubulin acetylation” (Bioorg Med Chem, 2015).

Test [1] relates to MOLM-13 (Homo sapiens). Description: Induction of apoptosis in human MOLM13 cells assessed as late apoptotic cells at 10 uM after 72 hrs by Annexin V-FITC/propidium iodide staining-based flow cytometric analysis (reference value: 7%).
For test [2], the system named is MOLM-14. In words: Induction of apoptosis in human MOLM14 cells assessed as late apoptotic cells at 5 uM after 72 hrs by Annexin V-FITC/propidium iodide staining-based flow cytometric analysis (reference value: 2%). In kind it is functional. Summed up:
(§1)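 100,000 cells per well treated with 2.5, 5.0 or 10 μM for 72 h. Washed in ice-cold Ca/Mg-free PBS, resuspended in 100 μl binding buffer, stained with 5 μl PI plus 3 μl annexin V-FITC for 15 min in the dark, then read immediately by flow cytometry. Quadrants scored as live, early apoptotic, late apoptotic and necrotic.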

In test [3] the test system is MOLM-13 (Homo sapiens). Description: Cell cycle arrest in human MOLM13 cells assessed as accumulation at G2/M phase after 72 hrs by propidium iodide staining-based flow cytometric analysis.
Test [4] relates to MV4-11. In words: Induction of apoptosis in human MV4-11 cells assessed as late apoptotic cells at 10 uM after 72 hrs by Annexin V-FITC/propidium iodide staining-based flow cytometric analysis (reference value: 2%). In kind it is functional. Summed up: as §1
The test system of test [5] is MOLM-14. In words: Induction of apoptosis in human MOLM14 cells assessed as early apoptotic cells at 2.5 uM after 72 hrs by Annexin V-FITC/propidium iodide staining-based flow cytometric analysis (reference value: 7%). The class given is functional. A digest of the protocol: as §1
Test [6] deals with MOLM-14. In words: Induction of apoptosis in human MOLM14 cells assessed as early apoptotic cells at 5 uM after 72 hrs by Annexin V-FITC/propidium iodide staining-based flow cytometric analysis (reference value: 7%). The class given is functional. A digest of the protocol: as §1
The test system of test [7] is MOLM-13 (Homo sapiens). In words: Induction of apoptosis in human MOLM13 cells assessed as necrotic cells at 2.5 uM after 72 hrs by Annexin V-FITC/propidium iodide staining-based flow cytometric analysis (reference value: 3%).
In test [8] the test system is MOLM-13 (Homo sapiens). In words: Induction of apoptosis in human MOLM13 cells after 72 hrs by Annexin V-FITC/propidium iodide staining-based flow cytometric analysis.
In test [9] the test system is MV4-11. In words: Cell cycle arrest in human MV4-11 cells assessed as accumulation at G2/M phase after 72 hrs by propidium iodide staining-based flow cytometric analysis. The class given is functional. A digest of the protocol: (§2)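 Cells in RPMI with 10 % FBS at 37 °C, 5 % CO₂; treated up to 72 h, washed in cold PBS, fixed in -20 °C-precooled 70 % ethanol at 4 °C. Stained with 50 µg/ml PI, 1 % Triton X-100 and 20 µg/ml RNase A in PBS, 30 min, 37 °C, dark. Cell-cycle phases read by flow cytometry; three independent experiments, mean ± SD.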

The subject of test [10] is MOLM-14. Description: Cytotoxicity against human MOLM14 cells assessed as cell viability after 24 to 96 hrs by MTT assay. The class given is functional, cell-based. A digest of the protocol: (§3)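 AML cells kept in RPMI with 10 % FBS and 1 % penicillin-streptomycin at 37 °C, 5 % CO₂, mycoplasma-screened. Seeded at 8,000 cells/well across a range of concentrations and read at several times up to 96 h. MTT added to 0.5 mg/ml final for 3 h at 37 °C, formazan dissolved in SDS-HCl, absorbance read at 570 nm. IC50 taken from the dose-response curves.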

Test [11] concerns MOLM-13 (Homo sapiens). Description: Induction of apoptosis in human MOLM13 cells assessed as early apoptotic cells at 10 uM after 72 hrs by Annexin V-FITC/propidium iodide staining-based flow cytometric analysis (reference value: 11%).
The subject of test [12] is MV4-11. Description: Induction of apoptosis in human MV4-11 cells assessed as early apoptotic cells at 10 uM after 72 hrs by Annexin V-FITC/propidium iodide staining-based flow cytometric analysis (reference value: 7%). In kind it is functional. A digest of the protocol: as §1
Test [13] deals with MOLM-14. In words: Induction of apoptosis in human MOLM14 cells assessed as necrotic cells at 10 uM after 72 hrs by Annexin V-FITC/propidium iodide staining-based flow cytometric analysis (reference value: 1%). In kind it is functional. Summed up:
as §1

Test [14] concerns MV4-11. In words: Cell cycle arrest in human MV4-11 cells assessed as decrease in cells level at G1 phase after 72 hrs by propidium iodide staining-based flow cytometric analysis. In kind it is functional. Summed up:
as §2

In test [15] the test system is MV4-11. Description: Cytotoxicity against human MV4-11 cells assessed as cell viability at 0.25 to 5 uM by MTT assay. In kind it is functional, cell-based. Summed up:
as §3

The target in test [16] is Histone deacetylase (Homo sapiens) (UniProt Q13547+O15379+Q9UBN7+Q92769+Q9UQL6+Q8WUI4+Q9BY41+Q96DB2+P56524+Q9UKV0+Q969S8). In words: Inhibition of HDAC in human MV4-11 cells assessed as increase in acetylation of histone H3 by Western blot analysis. In kind it is cell-based. Summed up: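 MV4-11 cells were treated and histones acid-extracted: Triton buffer, then NaCl buffer, 0.24 M H2SO4 on ice for 2 h, acetone precipitation overnight, Bradford quantitation. Histones (0.5 µg) were run on 4-20 % gradient gels, blotted to PVDF, blocked in 5 % milk and probed overnight at 4 °C with anti-acetyl-histone H3 (1:1000). HRP secondary, ECL detection, total histone H3 as loading control.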

Test [17] has as its system MOLM-14. Description: Induction of apoptosis in human MOLM14 cells assessed as late apoptotic cells at 10 uM after 72 hrs by Annexin V-FITC/propidium iodide staining-based flow cytometric analysis (reference value: 2%). In kind it is functional. A digest of the protocol: as §1
Test [18] has as its system MV4-11. In words: Cell cycle arrest in human MV4-11 cells assessed as accumulation at sub-G1 phase after 72 hrs by propidium iodide staining-based flow cytometric analysis. The class given is functional. Summed up: as §2
For test [19], the system named is MOLM-13 (Homo sapiens). Description: Induction of apoptosis in human MOLM13 cells assessed as necrotic cells at 5 uM after 72 hrs by Annexin V-FITC/propidium iodide staining-based flow cytometric analysis (reference value: 3%).
Test [20] has as its system MV4-11. Description: Cytotoxicity against human MV4-11 cells assessed as cell viability after 72 hrs by MTT assay. In kind it is functional, cell-based. Particulars: MV4-11, 72 h. Summed up: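 MV4-11 cells, 8,000/well, exposed for 72 h to […]. MTT added to 0.5 mg/ml final for 3 h at 37 °C, SDS-HCl solubilization, A570 read. Percent inhibition normalized to diluent controls. Three independent experiments in quadruplicate, mean ± SD.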

Test [21] has as its system MV4-11. In words: Upregulation of p21 protein expression in human MV4-11 cells by Western blot analysis. The class given is functional, cell-based.
Test [22] deals with MOLM-13 (Homo sapiens). In words: Induction of apoptosis in human MOLM13 cells assessed as necrotic cells at 10 uM after 72 hrs by Annexin V-FITC/propidium iodide staining-based flow cytometric analysis (reference value: 3%).

Activity calls are given as the source filed them. The calls are words filed in the database; no cut-off is given here.

Take `c1ccc(Oc2ccc(-c3cn(-c4noc5ccccc45)nn3)cc2)cc1`: the Activity with MOLM-13 (Homo sapiens) [1] is on record as 35%; with MOLM-14 [2] it was 28%; in the test on MV4-11 [4], 26%; in the test on MOLM-14 [5], 12%; in the test with MOLM-14 [6] it was 17%; in the test with MOLM-13 (Homo sapiens) [7] it was 14%. The Activity entry with MOLM-13 (Homo sapiens) [8] is “Dose-dependent effect”; in the test on MOLM-14 [10] it was “Dose-dependent effect”; in the test on MOLM-13 (Homo sapiens) [11] it was 28%; in the test with MV4-11 [12], 20%; with MOLM-14 [13], 10%; with MV4-11 [15], “Dose-dependent effect”. In addition, the Activity with MOLM-14 [17] is 30%; in the test on MOLM-13 (Homo sapiens) [19], 18%; in the test with MOLM-13 (Homo sapiens) [22], 18%. The result in the test on MOLM-13 (Homo sapiens) [3], in the test with MV4-11 [9], in the test with MV4-11 [14], in the test on MV4-11 [18] and in the test with MV4-11 [21] was Active. In addition, in test [16], the inhibition entry was “Active”. Further, in the test with MV4-11 [20], the IC50 is 2000 nM.
